The nature of test [1]: hit retest on RPL19A-GFP reporter strain – cell-based, S. cerevisiae, flow cytometry, cherry picks, mother/daughter gates, confirmation (AID 2270;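 active means GFP response below 50% of the DMSO control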). As to conditions: 3 h, at 10 µM, stronger effect = lower value, 100 = same GFP as DMSO wells.
The nature of test [2]: yeast TOR pathway reporter LAP4-GFP change – cell-based, cherry picks, flow cytometry, mother/daughter gates, confirmation (AID 2271;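 active means GFP response above 150% of the DMSO control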;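 further: ratio of sample to DMSO plate mean so 100% equals DMSO level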). As to conditions: S. cerevisiae LAP4-GFP strain, 3 h, at 10 µM, stronger effect = higher value, 100 means same as DMSO control. An outline of the steps:
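Material: Alexa Fluor 633-labelled Saccharomyces cerevisiae GFP-fusion strain, single-plex | Amount: Yeast cells seeded at OD600 of 0.2 | Buffer or medium: SC growth medium | Schedule: 3 h exposure, 30 °C | Measured by: HT flow cytometry, GFP fluorescence channel | Evaluation: % GFP response vs DMSO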
A general note: A flow cytometer gives signals particle by particle.

Test [3] can be described thus: TOR pathway reporter MEP2-GFP, retest of hits – S. cerevisiae, flow cytometry GFP, cherry picks, confirmation (AID 2272;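 active means GFP response above 150% of the DMSO control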;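 further: ratio of well signal to plate DMSO mean so 100% equals DMSO level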). As to conditions: S. cerevisiae MEP2-GFP strain, 3 h, at 10 µM, stronger effect = higher value.
Test [4] in a line: yeast AGP1-GFP fluorescence change, single-dose – cell-based, flow cytometry, S. cerevisiae, cherry picks, confirmation (AID 2273).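 Further: median GFP channel fluorescence over the whole cell population gate.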 As to conditions: S. cerevisiae AGP1-GFP strain, 3 h, at 10 µM.
Test [5] can be described thus: TOR pathway CIT2 reporter hit retest – S. cerevisiae, GFP fusion, cherry picks, mother/daughter gates, confirmation (AID 2274). As to conditions: S. cerevisiae CIT2-GFP strain, flow cytometry, 3 h, at 10 µM, stronger effect = higher value.
The mark [6] stands for this setting: measured here: daughter cell gate.
[7] abbreviates: measured here: mother cell gate.
The mark [8] stands for this setting: measured here: daughter cell gate response.
[9] abbreviates: measured here: mother cell gate response.

Molecules are shown by their SMILES. Active and inactive are the calls of the source.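 How the source made its calls, unless noted: active means GFP response above 150% of the DMSO level; inconclusive means fewer than 70 events counted for a yeast strain; inactive means the rest.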

As for `O=C(NC(=S)NNC(=O)c1cnccn1)c1ccc(F)cc1`, the GFP response vs DMSO in test [1] is 110% (inactive); in test [1] (setting [6]), 91.7%; in test [1] (setting [7]), 105%; in test [3], 104% (inactive). Moreover, the GFP response relative to DMSO is 259% (active) in test [2], 234% in test [2] (setting [8]) and 254% in test [2] (setting [9]). In addition, the GFP response, % of DMSO is 92.4% (inactive) in test [4], 99.1% (inactive) in test [5], 96.5% in test [5] (setting [6]) and 92.3% in test [5] (setting [7]).
Consider `Cc1cc(O)c(C(=O)/C=C/c2ccccc2Br)c(=O)o1`, for which the GFP response vs DMSO in test [1] was 90.3% (inactive); in test [1] (setting [6]), 95.9%; in test [1] (setting [7]), 87.7%; in test [3], 97.8% (inactive). Also, the GFP response relative to DMSO is 140% (inactive) in test [2], 137% in test [2] (setting [8]) and 144% in test [2] (setting [9]). The GFP response, % of DMSO was 102% (inactive) in test [4], 95.2% (inactive) in test [5], 98.1% in test [5] (setting [6]) and 93.4% in test [5] (setting [7]).
For the molecule `Oc1ccc(C2Nc3cccc4cccc(c34)N2)cc1`, the GFP response vs DMSO in test [1] was 99% (inactive); in test [1] (setting [6]) it was 99.2%; in test [1] (setting [7]) it was 99.4%; in test [3], 97.8% (inactive). Moreover, the GFP response relative to DMSO in test [2] was 107% (inactive); in test [2] (setting [8]), 105%; in test [2] (setting [9]) it was 111%. The GFP response, % of DMSO in test [4] was 98.7% (inactive); in test [5], 100% (inactive); in test [5] (setting [6]), 98.1%; in test [5] (setting [7]) it was 102%.
For `Cc1cccc(NC(=O)c2nc(S(=O)(=O)Cc3ccccc3)ncc2Cl)c1`, the GFP response vs DMSO in test [1] was 93.1% (inactive); in test [1] (setting [6]), 92.7%; in test [1] (setting [7]), 91.4%; in test [3], 108% (inactive). In addition, the GFP response relative to DMSO in test [2] is 136% (inactive); in test [2] (setting [8]), 128%; in test [2] (setting [9]), 137%. Besides, the GFP response, % of DMSO in test [4] was 116% (inactive); in test [5], 93.1% (inactive); in test [5] (setting [6]), 88.7%; in test [5] (setting [7]), 90.4%.
With `O=C1c2cccc3c([N+](=O)[O-])ccc(c23)C(=O)N1CCc1ccccn1`, the GFP response vs DMSO is 103% (inactive) in test [1], 104% in test [1] (setting [6]), 99.2% in test [1] (setting [7]) and 286% (active) in test [3]. Moreover, the values for the GFP response relative to DMSO in test [2], in test [2] (setting [8]) and in test [2] (setting [9]) were 164% (active), 157% and 156%, respectively. Also, the GFP response, % of DMSO is 120% (inactive) in test [4], 158% (active) in test [5], 156% in test [5] (setting [6]) and 144% in test [5] (setting [7]).
For `COc1ccc(-c2csc(NC(=O)CSc3nc(C)nc4sc(C(=O)O)c(C)c34)n2)cc1`, the GFP response vs DMSO is 100% (inactive) in test [1], 99% in test [1] (setting [6]), 100% in test [1] (setting [7]) and 102% (inactive) in test [3]. Besides, the GFP response relative to DMSO is 85.4% (inactive) in test [2], 87.9% in test [2] (setting [8]) and 89% in test [2] (setting [9]). Besides, the GFP response, % of DMSO in test [4] was 104% (inactive); in test [5], 102% (inactive); in test [5] (setting [6]), 99.7%; in test [5] (setting [7]) it was 103%.
Regarding `CCOC(=O)C(=CNNc1cccc(Cl)c1)C(=O)OCC`, the GFP response vs DMSO is 103% (inactive) in test [1], 102% in test [1] (setting [6]), 102% in test [1] (setting [7]) and 111% (inactive) in test [3]. Besides, the GFP response relative to DMSO in test [2] was 131% (inactive); in test [2] (setting [8]), 125%; in test [2] (setting [9]), 137%. Besides, the GFP response, % of DMSO in test [4] was 103% (inactive); in test [5] it was 103% (inactive); in test [5] (setting [6]), 101%; in test [5] (setting [7]), 104%.
Consider `CC(C)c1nnc(NC(=O)c2nc(S(=O)(=O)Cc3ccccc3F)ncc2Cl)s1`, for which the GFP response vs DMSO in test [1] is 98.4% (inactive); in test [1] (setting [6]), 97.8%; in test [1] (setting [7]), 99.2%; in test [3] it was 110% (inactive). The GFP response relative to DMSO in test [2] is 108% (inactive); in test [2] (setting [8]), 107%; in test [2] (setting [9]), 107%. Also, the GFP response, % of DMSO in test [4] was 101% (inactive); in test [5], 102% (inactive); in test [5] (setting [6]), 102%; in test [5] (setting [7]) it was 100%.
With `O=C1C(Cl)=C(N2CCN(Cc3ccccc3)CC2)C(=O)N1c1ccccc1`, the GFP response vs DMSO was 98.6% (inactive) in test [1], 98.4% in test [1] (setting [6]), 98.5% in test [1] (setting [7]) and 100% (inactive) in test [3]. Moreover, the values for the GFP response relative to DMSO in test [2], in test [2] (setting [8]) and in test [2] (setting [9]) were 96.2% (inactive), 95.6% and 96.2%, respectively. Also, the GFP response, % of DMSO in test [4] was 97.8% (inactive); in test [5], 99.1% (inactive); in test [5] (setting [6]) it was 98.1%; in test [5] (setting [7]) it was 96.6%.
As for `COC(=O)c1cc(N2C(=O)C3C(C2=O)C2(C)C=CC3(C)O2)ccc1Cl` (centres undefined), the GFP response vs DMSO in test [1] was 101% (inactive); in test [1] (setting [6]), 101%; in test [1] (setting [7]), 92.5%; in test [3], 110% (inactive). The results for the GFP response relative to DMSO in test [2], in test [2] (setting [8]) and in test [2] (setting [9]) were 193% (active), 173% and 177%, respectively. The GFP response, % of DMSO in test [4] was 106% (inactive); in test [5] it was 101% (inactive); in test [5] (setting [6]) it was 109%; in test [5] (setting [7]) it was 88.6%.
As to `O=C(O)CSC1CC(=O)N(c2ccc(Cl)c(Cl)c2)C1=O` (centres undefined), the GFP response vs DMSO in test [1] is 97.8% (inactive); in test [1] (setting [6]), 97.8%; in test [1] (setting [7]), 97.5%; in test [3], 101% (inactive). Also, the results for the GFP response relative to DMSO in test [2], in test [2] (setting [8]) and in test [2] (setting [9]) were 108% (inactive), 113% and 107%, respectively. Also, the GFP response, % of DMSO is 101% (inactive) in test [4], 100% (inactive) in test [5], 99.3% in test [5] (setting [6]) and 100% in test [5] (setting [7]).
As to `O=C(Oc1ccnc2cc(Cl)ccc12)N1CCCCCC1`, the GFP response vs DMSO in test [1] is 99.3% (inactive); in test [1] (setting [6]) it was 97.3%; in test [1] (setting [7]), 95%; in test [3], 437% (active). The figures for the GFP response relative to DMSO in test [2], in test [2] (setting [8]) and in test [2] (setting [9]) were 114% (inactive), 111% and 117%, respectively. In addition, the GFP response, % of DMSO in test [4] is 185% (active); in test [5], 92.6% (inactive); in test [5] (setting [6]), 93.2%; in test [5] (setting [7]) it was 89.1%.
On to `Brc1cc(Br)c2nc(-c3cccs3)ccc2c1`, for which the GFP response vs DMSO is 97.4% (inactive) in test [1], 99.1% in test [1] (setting [6]), 96.7% in test [1] (setting [7]) and 101% (inactive) in test [3]. Moreover, the GFP response relative to DMSO is 99.5% (inactive) in test [2], 99.1% in test [2] (setting [8]) and 98.4% in test [2] (setting [9]). Moreover, the GFP response, % of DMSO in test [4] was 98.2% (inactive); in test [5] it was 100% (inactive); in test [5] (setting [6]), 97.4%; in test [5] (setting [7]) it was 99.3%.
For the molecule `Cc1ccc(NS(=O)(=O)c2ccc(CCC(=O)N3CCOCC3)cc2)cc1`, the GFP response vs DMSO in test [1] was 94.6% (inactive); in test [1] (setting [6]), 94.6%; in test [1] (setting [7]) it was 94.9%; in test [3] it was 96.2% (inactive). The GFP response relative to DMSO was 95.4% (inactive) in test [2], 96% in test [2] (setting [8]) and 95.1% in test [2] (setting [9]). The GFP response, % of DMSO in test [4] was 102% (inactive); in test [5], 101% (inactive); in test [5] (setting [6]), 103%; in test [5] (setting [7]), 101%.

The record behind these values is PubChem BioAssay.
